From ChEMBL document CHEMBL4393677, “Comparative analysis of pyrimidine substituted aminoacyl-sulfamoyl nucleosides as potential inhibitors targeting class I aminoacyl-tRNA synthetases” (Eur J Med Chem, 2019)
Activity calls are given as the source filed them. The calls are words filed in the database; no cut-off is given here.

What was measured:
Leucine--tRNA ligase = Leucine--tRNA ligase (Escherichia coli (strain K12), UniProt P07813); assay: Inhibition of purified Escherichia coli BL21 (DE3) leuRS incubated for 10 mins in presence of 14C-labeled leucine by radiolabel transfer assay; details: read-out: Ki(app)
[1] = biological target: Isoleucine--tRNA ligase (Escherichia coli K-12) (UniProt P00956); assay: Inhibition of ileRS in Escherichia coli BL21 (DE3) pLysS S30 extract over expressing RimI incubated for 5 to 60 mins in presence of 14C-labeled isoleucine and acetyl-CoA by liquid scintillation counting method
[2] = biological target: T1, Tyrosine--tRNA ligase (Escherichia coli (strain K12)) (UniProt P0AGJ9); assay: Inhibition of tyrRS in Escherichia coli BL21 (DE3) pLysS S30 extract over expressing RimI incubated for 5 to 60 mins in presence of 14C-labeled tyrosine by liquid scintillation counting method
T1 sequence (whole entry): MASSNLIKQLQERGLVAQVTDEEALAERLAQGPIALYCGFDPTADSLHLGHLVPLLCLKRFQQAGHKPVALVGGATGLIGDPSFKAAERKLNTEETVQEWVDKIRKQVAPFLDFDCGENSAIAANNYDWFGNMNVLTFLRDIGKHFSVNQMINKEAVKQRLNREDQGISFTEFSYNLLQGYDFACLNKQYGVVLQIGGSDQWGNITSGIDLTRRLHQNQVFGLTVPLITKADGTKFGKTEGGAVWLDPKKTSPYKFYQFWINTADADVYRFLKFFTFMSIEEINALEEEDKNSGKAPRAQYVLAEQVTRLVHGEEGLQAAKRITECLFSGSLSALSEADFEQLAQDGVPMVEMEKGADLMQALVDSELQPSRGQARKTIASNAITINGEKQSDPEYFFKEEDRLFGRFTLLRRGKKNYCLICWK

[3] = biological target: Isoleucine--tRNA ligase (Escherichia coli K-12) (UniProt P00956); assay: Inhibition of ileRS in Escherichia coli BL21 (DE3) pLysS S30 extract over expressing SUMO incubated for 5 to 60 mins in presence of 14C-labeled isoleucine and acetyl-CoA by liquid scintillation counting method
[4] = biological target: T1, Tyrosine--tRNA ligase (Escherichia coli (strain K12)); assay: Inhibition of tyrRS in Escherichia coli BL21 (DE3) pLysS S30 extract over expressing SUMO incubated for 5 to 60 mins in presence of 14C-labeled tyrosine by liquid scintillation counting method
[5] = biological target: Isoleucine--tRNA ligase (Escherichia coli K-12) (UniProt P00956); assay: Inhibition of ileRS in Escherichia coli BL21 (DE3) pLysS S30 extract over expressing RimL incubated for 5 to 60 mins in presence of 14C-labeled isoleucine and acetyl-CoA by liquid scintillation counting method
Tyrosine--tRNA ligase = biological target: T2, Tyrosine--tRNA ligase (Escherichia coli (strain K12), UniProt P0AGJ9); assay: Inhibition of purified Escherichia coli BL21 (DE3) tyrRS incubated for 10 mins in presence of 14C-labeled tyrosine by radiolabel transfer assay; details: read-out: Ki(app)
T2 sequence (P0AGJ9 whole entry): T1 sequence (whole entry)

[6] = biological target: T1, Tyrosine--tRNA ligase (Escherichia coli (strain K12)); assay: Inhibition of tyrRS in Escherichia coli NCIB 8743 S30 extract assessed as aminoacylation at 250 nM incubated for 5 mins in presence of 14C-labeled tyrosine by liquid scintillation counting method relative to control; design: scale not given: the % may be the effect or the level left
Procedure, shortened: (§1)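 S30 extract from cells grown in LB at 37 °C to OD600 1.2, sonicated, twice clarified; diluted 10-fold. Inhibitor (5 µM stock) preincubated 5 min with extract, then aminoacylation at 37 °C with 30 mM Tris pH 8.0, 1 mM DTT, 5 g/L tRNA, 3 mM ATP, 30 mM KCl, 8 mM MgCl₂, ¹⁴C-Ile 15 µM or ¹⁴C-Tyr 9.66 µM; quenched at 1 min, TCA filters counted. Activity relative to no-inhibitor extract; mean of three.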

[7] = biological target: T1, Tyrosine--tRNA ligase (Escherichia coli (strain K12)); assay: Inhibition of tyrRS in Escherichia coli BL21 (DE3) pLysS S30 extract over expressing YhhY incubated for 5 to 60 mins in presence of 14C-labeled tyrosine by liquid scintillation counting method
[8] = biological target: T1, Tyrosine--tRNA ligase (Escherichia coli (strain K12)); assay: Inhibition of tyrRS in Escherichia coli BL21 (DE3) pLysS S30 extract over expressing RimL incubated for 5 to 60 mins in presence of 14C-labeled tyrosine by liquid scintillation counting method relative to control
Isoleucine--tRNA ligase = Isoleucine--tRNA ligase (Escherichia coli K-12, UniProt P00956); assay: Inhibition of purified Escherichia coli BL21 (DE3) ileRS incubated for 10 mins in presence of 14C-labeled isoleucine by radiolabel transfer assay; details: read-out: Ki(app)
[9] = biological target: Isoleucine--tRNA ligase (Escherichia coli K-12) (UniProt P00956); assay: Inhibition of ileRS in Escherichia coli NCIB 8743 S30 extract assessed as aminoacylation at 250 nM incubated for 5 mins in presence of 14C-labeled isoleucine by liquid scintillation counting method relative to control; design: scale not given: the % may be the effect or the level left; procedure, shortened: as §1
[10] = Stability of compound in Escherichia coli NCIB 8743 S30 extract assessed as compound degradation incubated for 1 hr n presence of 14C-labeled isoleucine and acetyl-CoA by liquid scintillation counting method; format: ADME, subcellular
Procedure, shortened: (§2)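 Inhibitor (5 μM stock) incubated at 37 °C up to 48 h with S30 extract (1:3), or with extract plus acetyl-CoA (10 mM stock) (1:1:3). Aliquots at set times added to aminoacylation mix (30 mM Tris pH 8.0, 1 mM DTT, tRNA, 3 mM ATP, 30 mM KCl, 8 mM MgCl₂, 10 μM ¹⁴C-isoleucine) at 37 °C; quenched after 1 min, ileRS activity by scintillation counting.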

[11] = Stability of compound in Escherichia coli NCIB 8743 S30 extract assessed as compound degradation incubated for 48 hr in presence of 14C-labeled isoleucine and acetyl-CoA by liquid scintillation counting method; format: ADME, subcellular; procedure, shortened: as §2
[12] = Stability of compound in Escherichia coli NCIB 8743 S30 extract assessed as compound degradation at 0.25 uM in presence of 14C-labeled isoleucine and acetyl-CoA by liquid scintillation counting method; format: ADME, subcellular; procedure, shortened: as §2
[13] = Stability of compound in Escherichia coli BL21 (DE3) pLysS S30 extract assessed as compound degradation at 0.25 uM in presence of 14C-labeled isoleucine and acetyl-CoA by liquid scintillation counting method; format: ADME, subcellular
[14] = biological target: Isoleucine--tRNA ligase (Escherichia coli K-12) (UniProt P00956); assay: Inhibition of ileRS in Escherichia coli BL21 (DE3) pLysS S30 extract over expressing YhhY incubated for 5 mins in presence of 14C-labeled isoleucine and acetyl-CoA by liquid scintillation counting method
[15] = biological target: Isoleucine--tRNA ligase (Escherichia coli K-12) (UniProt P00956); assay: Inhibition of ileRS in Escherichia coli BL21 (DE3) pLysS S30 extract over expressing YhhY incubated for 60 mins in presence of 14C-labeled isoleucine and acetyl-CoA by liquid scintillation counting method
[16] = biological target: Leucine--tRNA ligase (Escherichia coli (strain K12)) (UniProt P07813); assay: Inhibition of leuRS in Escherichia coli BL21 (DE3) pLysS S30 extract over expressing YhhY incubated for 5 mins in presence of 14C-labeled leucine by liquid scintillation counting method
[17] = biological target: Leucine--tRNA ligase (Escherichia coli (strain K12)) (UniProt P07813); assay: Inhibition of leuRS in Escherichia coli BL21 (DE3) pLysS S30 extract over expressing YhhY incubated for 60 mins in presence of 14C-labeled leucine by liquid scintillation counting method

Isoleucine--tRNA ligase, sequence (P00956 whole entry): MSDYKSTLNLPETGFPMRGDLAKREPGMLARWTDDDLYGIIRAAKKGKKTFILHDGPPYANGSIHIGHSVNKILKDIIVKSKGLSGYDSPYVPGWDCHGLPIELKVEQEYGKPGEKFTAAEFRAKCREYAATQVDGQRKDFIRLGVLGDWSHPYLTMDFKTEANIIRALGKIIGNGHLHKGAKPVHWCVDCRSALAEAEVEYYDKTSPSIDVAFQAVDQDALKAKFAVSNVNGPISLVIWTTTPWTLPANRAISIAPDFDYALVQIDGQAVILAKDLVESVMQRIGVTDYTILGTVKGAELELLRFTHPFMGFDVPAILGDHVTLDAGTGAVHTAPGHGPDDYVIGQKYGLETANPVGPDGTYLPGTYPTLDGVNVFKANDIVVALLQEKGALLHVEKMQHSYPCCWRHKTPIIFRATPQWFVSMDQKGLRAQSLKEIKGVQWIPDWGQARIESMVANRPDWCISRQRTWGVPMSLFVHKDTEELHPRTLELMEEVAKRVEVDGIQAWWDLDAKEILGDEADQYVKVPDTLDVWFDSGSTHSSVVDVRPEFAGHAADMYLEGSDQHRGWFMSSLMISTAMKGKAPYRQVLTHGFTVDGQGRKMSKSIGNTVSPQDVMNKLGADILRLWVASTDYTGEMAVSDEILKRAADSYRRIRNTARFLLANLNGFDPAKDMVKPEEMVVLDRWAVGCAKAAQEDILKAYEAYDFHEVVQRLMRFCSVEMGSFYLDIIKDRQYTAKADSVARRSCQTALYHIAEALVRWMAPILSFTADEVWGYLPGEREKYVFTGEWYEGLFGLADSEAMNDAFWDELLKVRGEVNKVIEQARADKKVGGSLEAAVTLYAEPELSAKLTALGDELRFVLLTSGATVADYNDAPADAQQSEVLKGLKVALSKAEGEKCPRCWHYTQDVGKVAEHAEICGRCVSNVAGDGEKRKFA
Isoleucine--tRNA ligase (Escherichia coli K-12), sequence (P00956 whole entry): as above
Leucine--tRNA ligase (Escherichia coli (strain K12)), sequence (P07813 whole entry): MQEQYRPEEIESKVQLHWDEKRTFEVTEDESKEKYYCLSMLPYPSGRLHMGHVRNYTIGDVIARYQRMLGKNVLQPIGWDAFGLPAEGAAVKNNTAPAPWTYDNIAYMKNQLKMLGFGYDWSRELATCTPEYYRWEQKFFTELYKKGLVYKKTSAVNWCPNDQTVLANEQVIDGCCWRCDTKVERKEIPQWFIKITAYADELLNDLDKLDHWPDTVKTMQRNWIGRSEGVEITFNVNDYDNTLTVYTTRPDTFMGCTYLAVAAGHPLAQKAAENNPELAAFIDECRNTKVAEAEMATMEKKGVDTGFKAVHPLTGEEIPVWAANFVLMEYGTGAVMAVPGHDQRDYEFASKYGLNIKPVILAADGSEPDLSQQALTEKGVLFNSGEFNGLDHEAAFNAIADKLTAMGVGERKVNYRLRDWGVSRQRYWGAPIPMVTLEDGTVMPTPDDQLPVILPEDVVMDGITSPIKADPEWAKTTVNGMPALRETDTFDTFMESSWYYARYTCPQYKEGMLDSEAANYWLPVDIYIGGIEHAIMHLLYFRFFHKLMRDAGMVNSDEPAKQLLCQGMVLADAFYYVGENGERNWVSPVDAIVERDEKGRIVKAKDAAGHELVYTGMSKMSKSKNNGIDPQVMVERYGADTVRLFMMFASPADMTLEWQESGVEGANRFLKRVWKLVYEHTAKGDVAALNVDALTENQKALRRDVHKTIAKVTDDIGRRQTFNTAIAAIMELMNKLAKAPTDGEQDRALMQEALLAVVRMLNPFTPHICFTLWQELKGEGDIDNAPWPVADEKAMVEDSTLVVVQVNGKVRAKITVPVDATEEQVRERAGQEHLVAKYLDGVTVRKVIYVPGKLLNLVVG
Leucine--tRNA ligase, sequence (P07813 whole entry): as above

Structure (SMILES)	Ki (Leucine--tRNA ligase) [nM]	inhibition [1]	inhibition [2]	inhibition [3]	inhibition [4]	inhibition [5]	Ki (Tyrosine--tRNA ligase) [nM]	Activity [6]	inhibition [7]	inhibition [8]	Ki (Isoleucine--tRNA ligase) [nM]	Activity [9] [%]	Stability [10]	Stability [11]	Stability [12]	Stability [13]	inhibition [14]	inhibition [15]	inhibition [16]	inhibition [17]
N[C@@H](Cc1ccc(O)cc1)C(=O)NS(=O)(=O)OC[C@H]1O[C@@H](n2ccc(=O)[nH]c2=O)[C@H](O)[C@@H]1O	–	Active	Active	Active	Active	–	43.4	37 to 62%	Active	Active	–	–	–	–	–	–	–	–	–	–
Cn1c(=O)ccn([C@@H]2O[C@H](COS(=O)(=O)NC(=O)[C@@H](N)Cc3ccc(O)cc3)[C@@H](O)[C@H]2O)c1=O	–	–	–	–	–	–	149	37 to 62%	–	–	–	–	–	–	–	–	–	–	–	–
CC(C)C[C@H](N)C(=O)NS(=O)(=O)OC[C@H]1O[C@@H](n2ccc(=O)n(C)c2=O)[C@H](O)[C@@H]1O	29.5	–	–	–	–	–	–	–	–	–	–	–	–	–	–	–	–	–	–	–
CC[C@H](C)[C@H](N)C(=O)NS(=O)(=O)OC[C@H]1O[C@@H](n2ccc(=O)[nH]c2=O)[C@H](O)[C@@H]1O	–	Active	Active	Active	Active	inactive	–	–	–	–	55	5 to 14	Stable	Stable	Stable	Stable	Active	inactive	Active	inactive
CC[C@H](C)[C@H](N)C(=O)NS(=O)(=O)OC[C@H]1O[C@@H](n2ccc(=O)n(C)c2=O)[C@H](O)[C@@H]1O	–	–	–	–	–	–	–	–	–	–	1040	17 to 34	Stable	Stable	–	–	–	–	–	–
Nc1ccn([C@@H]2O[C@H](COS(=O)(=O)NC(=O)[C@@H](N)Cc3ccc(O)cc3)[C@@H](O)[C@H]2O)c(=O)n1	–	Active	Active	Active	Active	–	1480	inactive	inactive	–	–	–	–	–	–	–	–	–	–	–
CC[C@H](C)[C@H](N)C(=O)NS(=O)(=O)OC[C@H]1O[C@@H](n2ccc(N)nc2=O)[C@H](O)[C@@H]1O	–	Active	Active	Active	Active	inactive	–	–	–	–	17.2	5 to 14	Stable	Stable	–	–	Active	inactive	Active	inactive

The remaining lines, values ahead:

Ki (Leucine--tRNA ligase) [nM]	inhibition [1]	inhibition [2]	inhibition [3]	inhibition [4]	inhibition [5]	Ki (Tyrosine--tRNA ligase) [nM]	Activity [6]	inhibition [7]	inhibition [8]	Ki (Isoleucine--tRNA ligase) [nM]	Activity [9] [%]	Stability [10]	Stability [11]	Stability [12]	Stability [13]	inhibition [14]	inhibition [15]	inhibition [16]	inhibition [17]	Structure (SMILES)
9.8	Active	Active	Active	Active	inactive	–	–	–	–	–	–	–	–	–	–	–	–	–	–	CC(C)C[C@H](N)C(=O)NS(=O)(=O)OC[C@H]1O[C@@H](n2ccc(N)nc2=O)[C@H](O)[C@@H]1O
–	Active	Active	Active	Active	inactive	–	–	–	–	–	–	–	–	–	–	–	–	–	–	CC(C)C[C@H](N)C(=O)NS(=O)(=O)OC[C@H]1O[C@@H](n2cnc3c(N)ncnc32)[C@H](O)[C@@H]1O
–	Active	Active	Active	Active	inactive	–	–	–	–	–	0.05 to 1.8	Stable	Stable	Stable	Stable	Active	inactive	Active	Active	CC[C@H](C)[C@H](N)C(=O)NS(=O)(=O)OC[C@H]1O[C@@H](n2cnc3c(N)ncnc32)[C@H](O)[C@@H]1O
–	Active	Active	Active	Active	–	–	0.05 to 1.8%	Active	Active	–	–	–	–	–	–	–	–	–	–	Nc1ncnc2c1ncn2[C@@H]1O[C@H](COS(=O)(=O)NC(=O)[C@@H](N)Cc2ccc(O)cc2)[C@@H](O)[C@H]1O
20.8	Active	Active	Active	Active	inactive	–	–	–	–	–	–	–	–	–	–	–	–	–	–	CC(C)C[C@H](N)C(=O)NS(=O)(=O)OC[C@H]1O[C@@H](n2ccc(=O)[nH]c2=O)[C@H](O)[C@@H]1O
